{
  "source": "ChEMBL document CHEMBL4152273",
  "about": "“Development of novel amino-quinoline-5,8-dione derivatives as NAD(P)H:quinone oxidoreductase 1 (NQO1) inhibitors with potent antiproliferative activities” (Eur J Med Chem, 2018)",
  "key": {"[1]": {"target": "T1, NAD(P)H dehydrogenase [quinone] 1 (Homo sapiens, UniProt P15559)", "T1 sequence (P15559 whole entry)": "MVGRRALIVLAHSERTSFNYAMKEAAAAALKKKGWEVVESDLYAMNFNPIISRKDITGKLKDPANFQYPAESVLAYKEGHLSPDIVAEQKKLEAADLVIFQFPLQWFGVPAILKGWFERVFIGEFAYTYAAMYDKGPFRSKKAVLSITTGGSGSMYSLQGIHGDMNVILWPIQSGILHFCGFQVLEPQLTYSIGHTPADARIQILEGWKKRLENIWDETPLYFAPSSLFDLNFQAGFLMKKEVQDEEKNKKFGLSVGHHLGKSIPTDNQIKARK", "assay": "Inhibition of NQO1 activity in human HeLaS3 cells incubated for 24 hrs measured every 20 secs for 5 mins", "format": "cell-based"}, "[2]": {"species": "Homo sapiens", "assay": "Increase in ROS production in human KBVIN cells after 24 hrs in presence of H2O2 by DCFH-DA dye based flow cytometry", "format": "functional, cell-based"}, "[3]": {"tested_on": "HeLa S3", "assay": "Increase in ROS production in human HeLaS3 cells after 24 hrs in presence of H2O2 by DCFH-DA dye based flow cytometry", "format": "functional, cell-based"}, "[4]": {"species": "Homo sapiens", "assay": "Induction of mitochondrial membrane potential loss in human KBVIN cells after 24 hrs by MITO-ID MP dye based assay", "format": "functional, cell-based", "how_it_was_run": "(§1)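 Cells plated at 2.5 × 10^5/mL and treated with 0.01–5 μM, CCCP as positive control or DMSO vehicle for 24 h at 37 °C. MITO-ID MP dye loaded in the dark for 30 min at 37 °C, then fluorescence read at Ex 490 nm and Em 590 nm.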"}, "[5]": {"target": "T1, NAD(P)H dehydrogenase [quinone] 1", "assay": "Inhibition of NQO1 activity in human KBVIN cells incubated for 24 hrs measured every 20 secs for 5 mins", "format": "cell-based"}, "[6]": {"tested_on": "HeLa S3", "assay": "Induction of mitochondrial membrane potential loss in human HeLaS3 cells after 24 hrs by MITO-ID MP dye based assay", "format": "functional, cell-based", "how_it_was_run": "as §1"}, "[7]": {"tested_on": "HeLa S3", "assay": "Cytotoxicity against human HeLaS3 cells assessed as decrease in cell viability after 72 hrs in presence of NQO1 inhibitor dicoumarol by MTT assay", "format": "functional, cell-based", "conditions": "HeLa S3, 72 h, in the assay text read “SRB assay” for “MTT assay”", "how_it_was_run": "(§2)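 NQO1 dependency: cells co-treated for 72 h with test compound plus […] or 40 mM N-acetylcysteine. Viability read by SRB: TCA fixation, 0.04% sulforhodamine B staining, acetic acid wash, dye solubilized in 10 mM Tris base, absorbance at 515 nm. Results given as IC50 or mean ± SD; three independent measurements.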"}, "[8]": {"assay": "Cytotoxicity against human KBVIN cells assessed as decrease in cell viability after 72 hrs in presence of NQO1 inhibitor dicoumarol by MTT assay", "format": "functional, cell-based", "conditions": "in the assay text read “SRB assay” for “MTT assay”", "how_it_was_run": "as §2"}, "[9]": {"tested_on": "HeLa S3", "assay": "Cytotoxicity against human HeLaS3 cells assessed as decrease in cell viability after 72 hrs in presence of free radical scavenger NAc by MTT assay", "format": "functional, cell-based", "conditions": "HeLa S3, 72 h, in the assay text read “SRB assay” for “MTT assay”", "how_it_was_run": "as §2"}, "[10]": {"assay": "Cytotoxicity against human KBVIN cells assessed as decrease in cell viability after 72 hrs in presence of free radical scavenger NAc by MTT assay", "format": "functional, cell-based", "conditions": "in the assay text read “SRB assay” for “MTT assay”", "how_it_was_run": "as §2"}, "[11]": {"tested_on": "HeLa S3", "assay": "Induction of apoptosis in human HeLaS3 cells assessed as annexin V-positive cells at 0.6 uM after 72 hrs by annexin V-FITC/PI dual staining based flow cytometry relative to control", "format": "functional", "how_it_was_run": "(§3)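 Cells cultured overnight, then exposed in triplicate to 0.2, 0.6 or 1.8 μM or vehicle for 72 h. Annexin V-positive percentage given as mean ± SD of three independent experiments.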"}, "[12]": {"tested_on": "HeLa S3", "assay": "Induction of apoptosis in human HeLaS3 cells after 72 hrs by annexin V-FITC/PI dual staining based flow cytometry", "format": "functional, cell-based", "how_it_was_run": "as §3"}, "[13]": {"assay": "Cytotoxicity against human EEC assessed as decrease in cell viability after 72 hrs by MTT assay", "how_it_was_run": "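Endometrial epithelial cells maintained in RPMI-1640 with 10% FBS at 37 °C, 5% CO2. Exposed 72 h to the indicated concentrations, proliferation assessed by MTT; inhibition (%) reported as mean ± SD of three independent experiments.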"}, "[14]": {"tested_on": "HeLa S3", "assay": "Induction of apoptosis in human HeLaS3 cells assessed as annexin V-positive cells at 0.2 uM after 72 hrs by annexin V-FITC/PI dual staining based flow cytometry relative to control", "format": "functional", "how_it_was_run": "as §3"}, "[15]": {"tested_on": "HeLa S3", "assay": "Induction of apoptosis in human HeLaS3 cells assessed as increase in Bax expression levels after 72 hrs by Western blot analysis", "format": "functional, cell-based", "how_it_was_run": "(§4)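 Sub-confluent cells at 1.5 × 10^5/mL treated 72 h in DMEM with 10% FBS at the indicated doses or 0.1% DMSO vehicle. Lysates immunoblotted for Bax, Bcl-2 and caspase-3, detected with HRP secondary antibodies and chemiluminescence. Band densities normalized to β-actin by densitometry; mean ± SD of three separate experiments.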"}, "[16]": {"tested_on": "HeLa S3", "assay": "Induction of apoptosis in human HeLaS3 cells assessed as decrease in Bcl-2 expression levels after 72 hrs by Western blot analysis", "format": "functional, cell-based", "how_it_was_run": "as §4"}, "[17]": {"tested_on": "HeLa S3", "assay": "Induction of apoptosis in human HeLaS3 cells assessed as annexin V-positive cells at 1.8 uM after 72 hrs by annexin V-FITC/PI dual staining based flow cytometry relative to control", "format": "functional", "how_it_was_run": "as §3"}, "[18]": {"tested_on": "HeLa S3", "assay": "Induction of apoptosis in human HeLaS3 cells assessed as increase in caspase-3 cleavage at 0.2 to 1.8 uM after 72 hrs by Western blot analysis", "format": "functional, cell-based", "how_it_was_run": "as §4"}},
  "note": "Calls of active or inactive are those of the source. The calls are words filed in the database; no cut-off is given here.",
  "data": [
    {"compound": "COC(=O)/C=C/c1cccc(CNC2=CC(=O)c3ncccc3C2=O)c1", "values": [
      {"measurement": "IC50", "setting": "[1]", "result": 5250, "unit": "nM"},
      {"measurement": "Activity", "setting": "[2]", "result": "Dose-dependent effect"},
      {"measurement": "Activity", "setting": "[3]", "result": "Dose-dependent effect"},
      {"measurement": "Activity", "setting": "[4]", "result": "Dose-dependent effect"},
      {"measurement": "IC50", "setting": "[5]", "result": 530, "unit": "nM"},
      {"measurement": "Activity", "setting": "[6]", "result": "Dose-dependent effect"}
    ]},
    {"compound": "CN1CCN(c2ccc(NC3=CC(=O)c4ncccc4C3=O)cc2)CC1", "values": [
      {"measurement": "IC50", "setting": "[7]", "result": "> 3000", "unit": "nM"},
      {"measurement": "IC50", "setting": "[8]", "result": "> 3000", "unit": "nM"},
      {"measurement": "Activity", "setting": "[2]", "result": "Dose-dependent effect"},
      {"measurement": "Activity", "setting": "[3]", "result": "Dose-dependent effect"},
      {"measurement": "Activity", "setting": "[4]", "result": "Dose-dependent effect"},
      {"measurement": "IC50", "setting": "[9]", "result": "> 3000", "unit": "nM"},
      {"measurement": "IC50", "setting": "[10]", "result": "> 3000", "unit": "nM"},
      {"measurement": "Activity", "setting": "[6]", "result": "Dose-dependent effect"}
    ]},
    {"compound": "O=C1C=C(NCCc2c[nH]c3ccccc23)C(=O)c2ncccc21", "values": [
      {"measurement": "IC50", "setting": "[1]", "result": 6250, "unit": "nM"},
      {"measurement": "Activity", "setting": "[2]", "result": "Dose-dependent effect"},
      {"measurement": "Activity", "setting": "[3]", "result": "Dose-dependent effect"},
      {"measurement": "Activity", "setting": "[4]", "result": "Dose-dependent effect"},
      {"measurement": "IC50", "setting": "[5]", "result": 550, "unit": "nM"},
      {"measurement": "Activity", "setting": "[6]", "result": "Dose-dependent effect"}
    ]},
    {"compound": "CN1CCN(c2ccc(NC3=CC(=O)c4cccnc4C3=O)cc2)CC1", "values": [
      {"measurement": "IC50", "setting": "[1]", "result": 440, "unit": "nM"},
      {"measurement": "Activity", "setting": "[11]", "result": 27.6, "unit": "%"},
      {"measurement": "IC50", "setting": "[7]", "result": "> 3000", "unit": "nM"},
      {"measurement": "Activity", "setting": "[12]", "result": "Dose-dependent effect"},
      {"measurement": "Activity", "setting": "[13]", "result": "Non-Toxic"},
      {"measurement": "IC50", "setting": "[8]", "result": "> 3000", "unit": "nM"},
      {"measurement": "Activity", "setting": "[2]", "result": "Dose-dependent effect"},
      {"measurement": "Activity", "setting": "[14]", "result": 12.8, "unit": "%"},
      {"measurement": "Activity", "setting": "[15]", "result": "Dose-dependent effect"},
      {"measurement": "Activity", "setting": "[16]", "result": "Dose-dependent effect"},
      {"measurement": "Activity", "setting": "[3]", "result": "Dose-dependent effect"},
      {"measurement": "Activity", "setting": "[17]", "result": 66.3, "unit": "%"},
      {"measurement": "Activity", "setting": "[18]", "result": "Active"},
      {"measurement": "Activity", "setting": "[4]", "result": "Dose-dependent effect"},
      {"measurement": "IC50", "setting": "[5]", "result": 570, "unit": "nM"},
      {"measurement": "IC50", "setting": "[9]", "result": "> 3000", "unit": "nM"},
      {"measurement": "IC50", "setting": "[10]", "result": "> 3000", "unit": "nM"},
      {"measurement": "Activity", "setting": "[6]", "result": "Dose-dependent effect"}
    ]}
  ]
}
